Test results reported in ChEMBL document CHEMBL1122325, “2-[(Phenylthio)methyl]pyridine derivatives: new antiinflammatory agents” (1983).
Calls of active or inactive are those of the source. The calls are words filed in the database; no cut-off is given here.

Tests used:
[1] = species: Rattus norvegicus; experiment: animal or person; assay type: functional; details: po
[2] = test system: Rattus norvegicus; experiment: Inhibition of dermal RPAR in rats following p.o. administration.; assay type: functional
How it was run: (§1)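 Male Sprague-Dawley rats (140-160 g, n=6/group), fasted 18 h, given iv BSA 0.15% w/v with 0.4% Evans Blue in saline, then test agent orally in 0.2% methylcellulose about 1 h later (three dose levels, vehicle controls). Anti-BSA rabbit γ-globulin injected intradermally 30 min post-dose; lesions excised at 4 h, dye-outlined diameters measured, percent inhibition of lesion area versus control; 40% inhibition dose by least-squares regression.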

[3] = test system: Rattus norvegicus; experiment: Percent inhibition of rat dermal RPAR following 350 umol/kg p.o. administration.; assay type: functional; details: po
How it was run: as §1

[4] = test system: Rattus norvegicus; experiment: Inhibition of dermal RPAR in rats following p.o. administration; Not significant.; assay type: functional
How it was run: as §1

[5] = species: Rattus norvegicus; experiment: Reduction in leukocyte numbers in rat pleural RPAR exudate.; assay type: functional
How it was run: (§2)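 Fasted male Sprague-Dawley rats (160-200 g, 8-10/group) received BSA 3 mg/kg iv, then 1 h later intrapleural rabbit anti-BSA γ-globulin (0.2 mL); oral compound (four doses, 0.2% methylcellulose) or vehicle 30 min before. At 4 h, exudate volume and white cell count by phenol red dye dilution; percent inhibition versus control mean; ED50 by least-squares regression.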

[6] = species: Rattus norvegicus; experiment: Reduction in exudate volume in rat pleural RPAR test.; assay type: functional
How it was run: as §2

[7] = species: Rattus norvegicus; experiment: Reduction in exudate volume in rat pleural carrageenan test.; assay type: functional
How it was run: (§3)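 Fasted male Sprague-Dawley rats (160-200 g, 8-10/group) dosed orally at four levels in 0.2% methylcellulose, or vehicle, 30 min before intrapleural carrageenin (125 μg in 0.2 mL saline); no iv BSA. Killed 4 h later; pleural exudate volume and white cells measured by phenol red dye dilution, inhibition calculated against vehicle controls.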

[8] = species: Rattus norvegicus; experiment: Reduction in leukocyte numbers in rat pleural carrageenan test.; assay type: functional
How it was run: as §3

[9] = species: Rattus norvegicus; experiment: Reduction in exudate volume in rat pleural RPAR test; Nonactive.; assay type: functional, organism-based
How it was run: as §2

[10] = species: Rattus norvegicus; experiment: (§4) Reduction in leukocyte numbers in rat pleural RPAR exudate; Nonactive.; assay type: functional, organism-based
How it was run: as §2

[11] = species: Rattus norvegicus; experiment: as §4; assay type: functional, organism-based; remark: listed apart in the source
How it was run: as §2

SMILES	inhibition in vivo at 350 µmol/kg [1] [%]	ED40 [2] [µM/kg]	also measured
Clc1ccc(Cc2ccccn2)cc1	35	–	–
Cl.Clc1ccccc1SCc1ccccn1	–	300	–
Brc1ccc(SCC2CCCCN2)cc1 (stereo unspecified)	–	430	–
COc1cccnc1CSc1ccc(Br)cc1	–	–	inhibition in vivo at 350 µmol/kg [3]: 26%
Brc1ccc(SCCc2ccccn2)cc1	–	–	ED40 [4]: inactive
Cc1ccc(SCc2ccccn2)cc1	–	–	ED40 [4]: inactive
Brc1ccc(SCc2cccc(CSc3ccc(Br)cc3)n2)cc1	–	–	ED40 [4]: inactive
Cl.c1ccc(CSc2ncccn2)nc1	–	283	–
Cl.Fc1ccc(SCc2ccccn2)cc1	–	159	ED50 [5]: 129 µmol/kg; ED50 [6]: 137 µmol/kg
Cc1cc(C(C)(C)C)ccc1SCc1ccccn1	30	–	–
c1ccc(CCc2ccccn2)cc1	36	–	–
Brc1ccc(SCc2cc(-c3ccccc3)ccn2)cc1	–	–	ED40 [4]: inactive
Cl.Clc1ccc(SCc2ccccn2)cc1Cl	–	402	–
Cl.Cl.c1ccc(CSc2ccncc2)nc1	–	149	–
Clc1ccnc(CSc2ccc(Br)cc2)c1	–	–	ED40 [4]: inactive
CN1CCCCC1CSc1ccc(Br)cc1.Cl (stereo unspecified)	–	159	–
Cc1cccnc1CSc1ccc(Br)cc1	25	–	–
Cl.Clc1ccc(SCc2ccccn2)cc1	–	186	ED50 [5]: 162 µmol/kg; ED50 [6]: 154 µmol/kg
COc1cccc(SCc2ccccn2)c1.Cl	–	273	–
CC(Sc1ccc(Br)cc1)c1ccccn1.Cl (stereo unspecified)	–	212	–
CC(=O)Nc1ccc(SCc2ccccn2)cc1	30	–	–
Cl.FC(F)(F)c1cccc(SCc2ccccn2)c1	–	307	–
Brc1ccc(SCc2cccnc2)cc1	23	–	–
Clc1ccc(OCc2ccccn2)cc1	39	–	–
Oc1cccnc1CSc1ccc(Br)cc1	–	–	ED40 [4]: inactive
Cc1cccc(CSc2ccc(Br)cc2)n1	28	–	–
C[n+]1ccccc1CSc1ccc(Br)cc1	22	–	–

SMILES	inhibition in vivo at 350 µmol/kg [1] [%]	ED40 [2] [µM/kg]	also measured
Cc1ccc(CSc2ccc(Br)cc2)nc1	–	–	ED40 [4]: inactive
CC(C)(C)c1ccc(SCc2ccccn2)cc1	34	–	–
Brc1ccc(SCc2ccncc2)cc1	26	–	–
Cl.[O-][n+]1ccccc1CSc1ccc(Br)cc1	–	148	–
c1ccc(CSc2nc3ccccc3o2)nc1	26	–	–
Clc1cccc(CSc2ccc(Br)cc2)n1	–	–	ED40 [4]: inactive
Cl.c1ccc(SCc2ccccn2)cc1	–	101	ED50 [5]: 252 µmol/kg; ED50 [6]: 172 µmol/kg
Cl.[O-][S+](Cc1ccccn1)c1ccc(Br)cc1 (stereo unspecified)	–	216	–
Brc1ccc(SCc2ccccn2)cc1.Cl	–	151	ED50 [7]: 142 µmol/kg; ED50 [5]: 73 µmol/kg; ED50 [8]: 215 µmol/kg; ED50 [6]: 82 µmol/kg
C[C@]12CCC(=O)C=C1CC[C@@H]1[C@@H]2[C@@H](O)C[C@@]2(C)[C@H]1CC[C@]2(O)C(=O)CO [HYDROCORTISONE]	–	33	ED50 [7]: 33 µmol/kg; ED50 [5]: 50 µmol/kg; ED50 [8]: 25 µmol/kg; ED50 [6]: 38 µmol/kg
c1ccc(CSc2nc3ccccc3s2)nc1	–	–	ED40 [4]: inactive
c1ccc(CSC2CCCCC2)nc1	21	–	–
Cc1ccc(O)c(CSc2ccc(Br)cc2)n1	–	–	ED40 [4]: inactive
Brc1ccc(Sc2ccccn2)cc1.Cl	–	369	–
Brc1ccccc1SCc1ccccn1.Cl	–	282	–
Brc1ccc(CSCc2ccccn2)cc1	31	–	–
Cl.Clc1cccc(SCc2ccccn2)c1	–	223	–
Brc1ccc(NCc2ccccn2)cc1	–	–	ED40 [4]: inactive
Nc1ccc(SCc2ccccn2)cc1	25	–	–
Cl.O=S(=O)(Cc1ccccn1)c1ccc(Br)cc1	–	192	–
COc1ccc2c(c1)c(CC(=O)O)c(C)n2C(=O)c1ccc(Cl)cc1 [INDOMETHACIN]	–	–	ED50 [7]: 3 µmol/kg; ED50 [9]: inactive; ED50 [10]: inactive; ED40 [4]: inactive; ED50 [11]: inactive
Brc1ccc(CSc2ccccn2)cc1	36	–	–
COc1ccc(SCc2ccccn2)cc1.Cl	–	–	Inhibition [4]: 23%
Cl.Oc1nc(SCc2ccccn2)nc2ccccc12	–	177	–
Cl.O=[N+]([O-])c1ccc(SCc2ccccn2)cc1	–	233	–
Oc1ccc(SCc2ccccn2)cc1	–	–	ED40 [4]: inactive
